Results reported in ChEMBL document CHEMBL1126297, “Synthesis and evaluation of analogues of (Z)-1-(4-methoxyphenyl)-2-(3,4,5-trimethoxyphenyl)ethene as potential cytotoxic and antimitotic agents” (J Med Chem, 1992).

Legend:
Assay type in all cases: functional
HT-29 = experiment: Cytotoxicity against human HT-29 colon cell line.; details: read-out: ED50 (the source's name)
Procedure, shortened: (§1)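 MTT colorimetric assay run in the Purdue Cell Culture Laboratory. Poorly water-soluble compounds were serially diluted in DMSO and added as 0.5 μL aliquots per well. Cells were incubated with compound for 6 days before MTT was added. […] The reported ED50 is the mean of two determinations.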

SK-MEL-5 = experiment: Compound was evaluated for cytotoxicity against human SKMEL-5 melanoma cell line.; details: read-out: ED50 (the source's name); procedure, shortened: as §1
MLM = experiment: Cytotoxicity against human MLM melanoma cell line.; details: read-out: ED50 (the source's name); procedure, shortened: as §1
A549 = experiment: Compound was evaluated for cytotoxicity against human A-549 non-small cell lung cancer cell line.; details: read-out: ED50 (the source's name); procedure, shortened: as §1
Bos taurus = species on record: Bos taurus; experiment: Inhibition of tubulin polymerization
Procedure, shortened: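 Bovine brain tubulin, purified to electrophoretic homogeneity, was preincubated at 37 °C with a range of compound concentrations and then chilled on ice. GTP was added and polymerization followed at 37 °C by turbidity at 350 nm. Extent was read at 20 min against two controls per experiment, and IC50 was determined graphically. Actives were run in ≥3 independent assays, inactives (IC50 > 40 μM) in ≥2.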

MCF7 = experiment: Cytotoxicity against human MCF-7 breast cancer cell line.; details: read-out: ED50 (the source's name); procedure, shortened: as §1

Structure (SMILES)	EC50 (HT-29) [nM]	EC50 (SK-MEL-5) [nM]	EC50 (MLM) [nM]	EC50 (A549) [nM]	IC50 (Bos taurus) [nM]	EC50 (MCF7) [nM]
CCN(CC)CCOC(=O)/C(=C/c1cccc(OC)c1)c1cc(OC)c(OC)c(OC)c1	> 25000	6700	> 25000	7700	> 40000	10400
CCOc1ccc(CCc2cc(OC)c(OC)c(OC)c2)cc1	180	170	270	190	10000	190
COc1ccc2cc3n(c(=O)c2c1)CCc1c-3cc(OC)c(OC)c1OC	> 25000	> 25000	> 25000	> 25000	> 40000	> 25000
COc1cc(/C=C\c2ccc(C(C)C)cc2)cc(OC)c1OC	2400	–	–	–	12000	1400
COc1ccc(CCc2cc(OC)c(OC)c(OC)c2)cc1	2500	1400	1800	1800	7900	1600
COc1ccc(/C=C\c2cc(OC)c(OC)c(OC)c2)cc1	2600	2600	1600	–	2500	–
COc1ccc2c(ccc3cc(OC)c(OC)c(OC)c32)c1	> 25000	> 25000	> 25000	> 25000	> 40000	> 25000
COC(=O)/C(=C/c1ccc(OC)cc1)c1cc(OC)c(OC)c(OC)c1	500	6400	9600	1100	> 40000	2000
CCCOc1ccc(/C=C\c2cc(OC)c(OC)c(OC)c2)cc1	28	14	65	39	6000	660
COc1ccc(C2Cc3cc(OC)c(OC)c(OC)c3C2)cc1 (stereo unspecified)	12800	19500	> 25000	> 25000	> 40000	> 25000
COc1ccc(C(=O)c2nccc3c(OC)c(OC)c(OC)cc23)cc1	> 25000	> 25000	> 25000	> 25000	> 40000	> 25000
COc1cc(CCc2ccc(C)cc2)cc(OC)c1OC	100	270	1400	180	21000	220
COc1cc2ccc3cccc(OC)c3c2c(OC)c1OC	1900	1300	21400	5700	> 40000	1800
CNC(=O)/C(=C/c1ccc(OC)cc1)c1cc(OC)c(OC)c(OC)c1	2600	2400	93000	2400	35000	5000
COc1ccc(/C=C/c2cc(OC)c(OC(C)=O)c(OC)c2)cc1	11700	10200	21000	16400	> 40000	19400
CCOc1ccc(/C=C\c2cc(OC)c(OC)c(OC)c2)cc1	1800	2500	–	1600	2700	9600
COc1ccc(C(O)c2cc(OC)c(OC)c(OC)c2)cc1 (stereo unspecified)	1200	1500	16800	1500	> 40000	1900
COc1ccc(C(Cc2cc(OC)c(OC)c(OC)c2)C(=O)O)cc1 (stereo unspecified)	9400	7400	> 25000	14300	> 40000	> 25000
CCOc1ccc(/C=C/c2cc(OC)c(OC)c(OC)c2)cc1	1490	1170	–	–	> 40000	7500
COc1ccc(/C=C\c2cc(OC)c(OC)c(OC)c2)cc1O [COMBRETASTATIN A4]	10	0.14	0.43	0.32	–	5.6
